This is an account of results in PubChem BioAssay.

Active and inactive are the calls of the source.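 How the source made its calls, unless noted: active means viability at or below 10% of carrier control in both of two separate runs; inconclusive means viability at or below 10% in only one of the two runs; inactive means the rest.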

A short description of assay [1]: Her2 expression decrease, cell viability multiplex – SKBR3 breast tumor cells, AlphaScreen, ATP viability, primary screen (AID 461;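 active means Her2 level under about 52% in both replicate screens, with viability over 70% of control, limit read from the data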;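 on Her2 level: lower value means less Her2 protein in the cells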;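 on viability: percent of carrier control wells set as 100% viability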). Conditions: SKBR3 Her2 protein level, 18-24 h, measured here: SKBR3 viability, ATP luminescence, at 10 µM. On the technique in general: Bead proximity is the source of the signal in Alpha formats.
Assay [2] has as its target Receptor tyrosine-protein kinase erbB-2 (Homo sapiens) (UniProt P04626). The assay is described as above. The conditions noted are these: 18-24 h, at 10 µM, stronger effect = lower value.
A short description of assay [3]: reduced viability of SK-BR-3 breast cancer cells – cell-based, 24 h, human, pilot screen (AID 572).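 Further: compound exposure lasted between 18 and 24 h rather than exactly 24 h; 100% = carrier-treated control wells.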 The conditions noted are these: SK-BR-3 viability, CellTiter-Glo luminescence, at 10 µM, stronger effect = lower value. On the technique in general: ATP-based viability assays read luminescence as a measure of living cells.
Assay [4] in a line: HUVEC growth inhibition – cell-based, human, primary screen (AID 575;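 active means viability at or below 30% in both replicate assays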;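 further: 100% = median of untreated cell wells with 0.1% DMSO on each plate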). Conditions: HUVEC proliferation, CellTiter-Glo luminescence, 72 h; at 10 µM; stronger effect = lower value. The procedure, abridged: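 Assay system: Primary human umbilical vein endothelial cells | Quantity: 1250 cells per well | Medium: Supplemented EBM, 2% fetal bovine serum | Detection: CellTiter-Glo luminescence measuring cellular ATP | Read-out: % viability vs DMSO wells | Plate: Collagen-coated 384-well format | Times: 72 h exposure, 37 °C, 5% CO2, 30 min RT equilibration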

Assay [5] is described as follows: H69AR cell proliferation blockers – human, duplicate replicates, primary screen (AID 580;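 active means viability at or under a set limit in both replicates, limit being median viability minus 3 SD, cut at about 48% in these data, passing the limit was not always enough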;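 further: 100% = mean luminescence of untreated wells and 0% = no signal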). The conditions noted are these: H69AR lung tumor cells viability, ATP luminescence, 72 h; at 10 µM; stronger effect = lower value.
A short description of assay [6]: MRP1 drug-resistance reversers in H69AR cells – cell-based, doxorubicin co-treatment, pilot screen (AID 601;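 active means viability loss from added drug above about 55%, and viability with drug at most 40%, in both replicates, limit read from the data, passing the limit was not always enough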). Conditions: CellTiter-Glo, 72 h, at 10 µM; for differential viability (reversal): stronger effect = higher value.
Assay [7] can be described thus: yeast transport mutant growth inhibition pilot in 384-well plates, post-Golgi transport modulator project (AID 636; in the data active means inhibition above about 31%). Conditions: absorbance 615 nm, about 18 h, stronger effect = higher value.
Assay [8] can be described thus: growth suppression of yeast trafficking mutant, preliminary HTS, modulators of trafficking downstream of Golgi apparatus project, 1536-format plate, OD 615 nm (AID 637; in the data active means inhibition above about 30%). The conditions noted are these: yeast transport mutant growth, absorbance 615 nm, 18 h; stronger effect = higher value.
Setting [9] is: H69AR cells + 2 uM doxorubicin, measured here: viability with 2 uM doxorubicin, stronger effect = lower value.
Where [10] appears, read: H69AR cells, compound alone cytotoxicity.

Sequence of Receptor tyrosine-protein kinase erbB-2 (Homo sapiens) (P04626 whole entry, looked up): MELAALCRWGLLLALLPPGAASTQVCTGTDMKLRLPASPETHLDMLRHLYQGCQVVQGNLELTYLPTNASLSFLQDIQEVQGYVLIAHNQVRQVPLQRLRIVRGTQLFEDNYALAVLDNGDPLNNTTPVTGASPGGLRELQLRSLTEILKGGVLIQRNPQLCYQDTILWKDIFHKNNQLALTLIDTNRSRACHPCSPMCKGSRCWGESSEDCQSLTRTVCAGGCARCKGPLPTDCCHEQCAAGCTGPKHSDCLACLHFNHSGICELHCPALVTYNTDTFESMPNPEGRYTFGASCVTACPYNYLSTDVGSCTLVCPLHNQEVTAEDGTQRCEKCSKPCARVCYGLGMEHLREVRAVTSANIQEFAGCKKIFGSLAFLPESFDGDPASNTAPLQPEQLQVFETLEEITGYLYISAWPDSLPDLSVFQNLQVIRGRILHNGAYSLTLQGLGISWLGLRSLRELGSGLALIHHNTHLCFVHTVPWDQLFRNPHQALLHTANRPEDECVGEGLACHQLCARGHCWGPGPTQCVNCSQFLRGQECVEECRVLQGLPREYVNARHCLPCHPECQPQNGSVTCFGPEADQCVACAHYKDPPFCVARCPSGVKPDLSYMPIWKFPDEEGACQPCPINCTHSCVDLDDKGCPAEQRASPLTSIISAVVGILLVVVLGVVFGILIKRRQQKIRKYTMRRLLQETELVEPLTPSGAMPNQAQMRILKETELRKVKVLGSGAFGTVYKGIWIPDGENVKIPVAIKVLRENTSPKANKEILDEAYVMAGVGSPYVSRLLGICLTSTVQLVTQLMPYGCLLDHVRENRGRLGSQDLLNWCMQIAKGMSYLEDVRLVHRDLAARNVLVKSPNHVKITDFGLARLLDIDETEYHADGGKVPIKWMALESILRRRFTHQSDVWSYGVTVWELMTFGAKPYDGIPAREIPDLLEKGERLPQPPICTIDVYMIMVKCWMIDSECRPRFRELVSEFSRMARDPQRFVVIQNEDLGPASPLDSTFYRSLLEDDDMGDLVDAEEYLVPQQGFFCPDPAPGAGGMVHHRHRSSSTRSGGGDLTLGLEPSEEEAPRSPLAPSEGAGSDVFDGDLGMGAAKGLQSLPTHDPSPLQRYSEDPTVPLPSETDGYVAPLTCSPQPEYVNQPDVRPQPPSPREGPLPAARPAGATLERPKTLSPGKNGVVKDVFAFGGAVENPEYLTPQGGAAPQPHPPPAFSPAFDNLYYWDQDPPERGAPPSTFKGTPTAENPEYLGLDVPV

As for `COc1ccc(-c2cc(C(F)(F)F)n3nc(C(=O)N4CCOCC4)nc3n2)cc1`, the viability (commonly a read-out of living cells in per cent, often relative to untreated cells) in assay [1] is 88%; in assay [3], 88% (inactive); in assay [4], 101% (inactive); in assay [5], 94.1% (inactive); in assay [6] (setting [9]), 89.6%; in assay [6] (setting [10]), 94.1%. For the same compound, in assay [2], the Her2 level was 116% (inactive). Moreover, the differential viability (reversal) in assay [6] (H69AR cells + 2 uM doxorubicin) was 4.48% (inactive). Also, the inhibition (in general, the relative decrease from the control value, in per cent) in assay [7] was -0.64% (inactive); in assay [8], -4.17% (inactive).
Take `Cc1cccc(Nc2nc(N)nc(CN3CCC(C(N)=O)CC3)n2)c1C`: the viability in assay [1] was 89%; in assay [3], 89% (inactive); in assay [4], 105% (inactive); in assay [5], 98.1% (inactive); in assay [6] (setting [9]), 85.2%; in assay [6] (setting [10]) it was 98.1%. Also, in assay [2], the Her2 level is 89% (inactive). Moreover, the differential viability (reversal) in assay [6] (H69AR cells + 2 uM doxorubicin) is 12.8% (inactive). Moreover, the inhibition in assay [7] is -5.58% (inactive); in assay [8] it was -3.49% (inactive).
In the case of `CCC(Sc1ccc(C(=O)O)cc1)C(=O)O` (stereo not given), the viability is 86.5% in assay [1]; 86.5% (inactive) in assay [3]; 95.2% (inactive) in assay [4]; 93.9% (inactive) in assay [5]; 90.2% in assay [6] (setting [9]); 93.9% in assay [6] (setting [10]). Besides, the Her2 level in assay [2] was 96% (inactive). The differential viability (reversal) in assay [6] (H69AR cells + 2 uM doxorubicin) is 3.74% (inactive). Moreover, the inhibition in assay [7] was -1.97% (inactive); in assay [8] it was -10% (inactive).
In the case of `CCOC(=O)CSc1nc2cc(C(=O)NCc3ccco3)ccc2c(=O)n1-c1ccc(F)cc1`, the viability is 86.5% in assay [1]; 86.5% (inactive) in assay [3]; 71.4% (inactive) in assay [4]; 87.5% (inactive) in assay [5]; 75.6% in assay [6] (setting [9]); 87.5% in assay [6] (setting [10]). For the same compound, in assay [2], the Her2 level is 105% (inactive). The differential viability (reversal) in assay [6] (H69AR cells + 2 uM doxorubicin) was 12% (inactive). For the same compound, the inhibition is -0.93% (inactive) in assay [7] and 12.8% (inactive) in assay [8].
For the compound `O=C(NC1CCCCC1)n1c(=O)oc2ccc(Cl)cc21`, the viability in assay [1] is 118%; in assay [3] it was 118% (inactive); in assay [4], 94.8% (inactive); in assay [5], 94.2% (inactive); in assay [6] (setting [9]), 76.7%; in assay [6] (setting [10]), 94.2%. Moreover, the Her2 level in assay [2] was 92% (inactive). Also, the differential viability (reversal) in assay [6] (H69AR cells + 2 uM doxorubicin) was 17.5% (inactive). The values for the inhibition in assay [7] and in assay [8] were -2.73% (inactive) and -7.62% (inactive), respectively.
As to `COC(=O)C1=C(C)Nc2nnnn2C1c1cccs1` (stereo not given), the viability is 95.5% in assay [1]; 95.5% (inactive) in assay [3]; 104% (inactive) in assay [4]; 96.9% (inactive) in assay [5]; 93.8% in assay [6] (setting [9]); 96.9% in assay [6] (setting [10]). The Her2 level in assay [2] was 101% (inactive). Also, the differential viability (reversal) in assay [6] (H69AR cells + 2 uM doxorubicin) is 3.09% (inactive). Moreover, the results for the inhibition in assay [7] and in assay [8] were 2.84% (inactive) and 5.71% (inactive), respectively.
Regarding `COc1ccc(N2CCN(c3nc4c(c(=O)[nH]c(=O)n4C)n3CCCc3ccccc3)CC2)cc1`, the viability in assay [1] was 120%; in assay [3], 120% (inactive); in assay [4], 94% (inactive); in assay [5] it was 84.9% (inactive); in assay [6] (setting [9]) it was 87%; in assay [6] (setting [10]) it was 84.9%. Besides, the Her2 level in assay [2] is 102% (inactive). Further, in assay [6] (H69AR cells + 2 uM doxorubicin), the differential viability (reversal) was -2.09% (inactive). Moreover, the inhibition is -6.8% (inactive) in assay [7] and 0.48% (inactive) in assay [8].
Take `O=C(Nc1cccc(Cl)c1)N1CCN(c2ncccn2)CC1`: the viability in assay [1] was 100%; in assay [3], 100% (inactive); in assay [4], 124% (inactive); in assay [5], 104% (inactive); in assay [6] (setting [9]), 86.7%; in assay [6] (setting [10]), 104%. In assay [2], the Her2 level is 94.5% (inactive). Besides, the differential viability (reversal) in assay [6] (H69AR cells + 2 uM doxorubicin) was 17.4% (inactive). Moreover, the inhibition in assay [7] is 0.27% (inactive); in assay [8] it was -6.51% (inactive).
`COc1cc(S(=O)(=O)N2CCOCC2)ccc1NC(=O)COC(=O)c1ccccn1`: the viability in assay [1] is 114%; in assay [3] it was 114% (inactive); in assay [4], 85.8% (inactive); in assay [5], 84.8% (inactive); in assay [6] (setting [9]), 97.6%; in assay [6] (setting [10]), 84.8%. Besides, in assay [2], the Her2 level was 92% (inactive). The differential viability (reversal) in assay [6] (H69AR cells + 2 uM doxorubicin) was -12.8% (inactive). In addition, the inhibition in assay [7] is -6.71% (inactive); in assay [8] it was -0.18% (inactive).
On to `Cc1cc2oc(=O)cc(C)c2c(=O)o1`, for which the viability in assay [1] was 101%; in assay [3] it was 101% (inactive); in assay [4] it was 94.8% (inactive); in assay [5], 108% (inactive); in assay [6] (setting [9]), 96.6%; in assay [6] (setting [10]) it was 108%. Besides, the Her2 level in assay [2] was 136% (inactive). Besides, the differential viability (reversal) in assay [6] (H69AR cells + 2 uM doxorubicin) was 11.2% (inactive). The figures for the inhibition in assay [7] and in assay [8] were 2.5% (inactive) and -3.83% (inactive), respectively.
Take `Cc1cc(-n2c(C)cc(C(=O)CSc3nc4ccccc4c(=O)n3Cc3ccco3)c2C)no1`: the viability in assay [1] was 105%; in assay [3] it was 105% (inactive); in assay [4], 92.2% (inactive); in assay [5], 93.8% (inactive); in assay [6] (setting [9]), 89.7%; in assay [6] (setting [10]) it was 93.8%. In assay [2], the Her2 level is 83.5% (inactive). Moreover, the differential viability (reversal) in assay [6] (H69AR cells + 2 uM doxorubicin) is 4.09% (inactive). Further, the inhibition in assay [7] is -6.8% (inactive); in assay [8], -1.43% (inactive).
Take `O=C(c1ccc(Cl)cc1)N1CCCCC(Sc2nnc(-c3ccc4c(c3)OCO4)o2)C1=O` (stereo not given): the viability was 118% in assay [1]; 118% (inactive) in assay [3]; 62% (inactive) in assay [4]; 88.5% (inactive) in assay [5]; 91.9% in assay [6] (setting [9]); 88.5% in assay [6] (setting [10]). Also, the Her2 level in assay [2] was 76% (inactive). Further, the differential viability (reversal) in assay [6] (H69AR cells + 2 uM doxorubicin) is -3.4% (inactive). In addition, the inhibition is -6.49% (inactive) in assay [7] and 5.56% (inactive) in assay [8].
Consider `O=C(CSc1ncnc2c1cnn2-c1ccccc1)Nc1ccccc1`, for which the viability was 96% in assay [1]; 96% (inactive) in assay [3]; 63.1% (inactive) in assay [4]; 79.7% (inactive) in assay [5]; 72.2% in assay [6] (setting [9]); 79.7% in assay [6] (setting [10]). Moreover, the Her2 level in assay [2] is 88% (inactive). For the same compound, the differential viability (reversal) in assay [6] (H69AR cells + 2 uM doxorubicin) was 7.43% (inactive). Besides, the values for the inhibition in assay [7] and in assay [8] were -7.95% (inactive) and 2.22% (inactive), respectively.
With `CCOC(=O)c1[nH]c2ccccc2c1NC(=O)c1ccco1`, the viability in assay [1] was 102%; in assay [3], 102% (inactive); in assay [4], 106% (inactive); in assay [5] it was 80.3% (inactive); in assay [6] (setting [9]), 83.2%; in assay [6] (setting [10]), 80.3%. Moreover, in assay [2], the Her2 level was 79% (inactive). Also, the differential viability (reversal) in assay [6] (H69AR cells + 2 uM doxorubicin) is -2.98% (inactive). Moreover, the results for the inhibition in assay [7] and in assay [8] were -7.03% (inactive) and 4.33% (inactive), respectively.
Regarding `O=C1N(c2ccccc2)C2CS(=O)(=O)CC2N1c1ccc(Br)cc1` (stereo not given), the viability was 102% in assay [1]; 102% (inactive) in assay [3]; 97.7% (inactive) in assay [4]; 101% (inactive) in assay [5]; 83.2% in assay [6] (setting [9]); 101% in assay [6] (setting [10]). In assay [2], the Her2 level is 88.5% (inactive). For the same compound, the differential viability (reversal) in assay [6] (H69AR cells + 2 uM doxorubicin) was 17.5% (inactive). Further, the values for the inhibition in assay [7] and in assay [8] were -6.4% (inactive) and -0.95% (inactive), respectively.
Take `COCCNC(=O)Cn1nc(C(F)(F)F)c(Br)c1C`: the viability in assay [1] is 118%; in assay [3], 118% (inactive); in assay [4], 90.4% (inactive); in assay [5], 108% (inactive); in assay [6] (setting [9]), 92.5%; in assay [6] (setting [10]), 108%. For the same compound, the Her2 level in assay [2] is 104% (inactive). Moreover, the differential viability (reversal) in assay [6] (H69AR cells + 2 uM doxorubicin) was 15.8% (inactive). Further, the inhibition in assay [7] is -4.27% (inactive); in assay [8], -0.81% (inactive).
